Assay results as given in ChEMBL document CHEMBL5380865, “Linearization of the Brevicidine and Laterocidine Lipopeptides Yields Analogues That Retain Full Antibacterial Activity” (J Med Chem, 2023).
Values after ≈ are worked out from the molar mass of the structure shown. *1 amine or outer side, *2 acyl side, *3 side chain or, on linkers, in order; H or OH if unused. Where a SMILES comes first, the peptide text is derived from it. [ ]: non-standard residue; d: D form. The star is where a group is joined. ξ: configuration not given here. X1 = C[C@@H](N=[N+]=[N-])[C@H](N[*:1])C(=O)[*:2]; Octanoyl(7-Me) = CC(C)CCCCCC(=O)*; Hexanoyl(4ξ-Me) = CCC(C)CCC(=O)*; dOrn = NCCC[C@@H](N)C(=O)O; Orn = NCCC[C@H](N)C(=O)O

How the values were obtained:
Klebsiella pneumoniae = assay: Antibacterial activity Klebsiella pneumoniae ATCC 13883 assessed as inhibition of visible bacterial growth incubated for 18 hrs by microbroth dilution assay; assay type: functional
Outline: (§1)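 CLSI broth microdilution. Strains streaked from glycerol stocks onto blood agar (16 h, 37 °C); single colonies grown in TSB at 37 °C, 220 rpm, to OD600 about 0.5. Diluted in MHB to 2 × 10^5 CFU/mL and mixed 1:1 with compounds serially diluted in MHB from DMSO stocks (colistin from water stocks), polypropylene plates. Sealed, 18 h at 37 °C, 600 rpm. MIC taken as lowest concentration preventing visible growth, three technical replicates.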

Staphylococcus aureus = assay: Antibacterial activity Staphylococcus aureus USA300 assessed as inhibition of visible bacterial growth incubated for 18 hrs by microbroth dilution assay; assay type: functional; outline: as §1
Acinetobacter baumannii = assay: Antibacterial activity Acinetobacter baumannii ATCC 17961 assessed as inhibition of visible bacterial growth incubated for 18 hrs by microbroth dilution assay; assay type: functional; outline: as §1
Pseudomonas aeruginosa = assay: Antibacterial activity Pseudomonas aeruginosa PAO1 assessed as inhibition of visible bacterial growth incubated for 18 hrs by microbroth dilution assay; assay type: functional
Outline: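 CLSI broth microdilution. Colonies from blood agar (16 h, 37 °C) grown in TSB at 37 °C, 220 rpm, to OD600 about 0.5, then diluted in MHB to 2 × 10^5 CFU/mL. Added to DMSO-stock compounds serially diluted in MHB in polypropylene plates. Sealed, 18 h at 37 °C, 600 rpm. MIC = lowest concentration with no visible growth; three technical replicates.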

Escherichia coli [1] = assay: Antibacterial activity Escherichia coli ATCC 25922 assessed as inhibition of visible bacterial growth incubated for 18 hrs by microbroth dilution assay; assay type: functional; outline: as §1
Escherichia coli [2] = assay: Antibacterial activity Escherichia coli MCR-1 assessed as inhibition of visible bacterial growth incubated for 18 hrs by microbroth dilution assay; assay type: functional
Outline: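 Colistin-resistant E. coli 25922 carrying MCR-1, grown from glycerol stock in kanamycin-supplemented TSB for 16 h at 37 °C, 220 rpm. Diluted 100-fold in kanamycin-supplemented TSB and grown to OD600 about 0.5, then diluted in MHB to 2 × 10^5 CFU/mL. Combined 1:1 with MHB serial dilutions of compounds. Sealed, 18 h at 37 °C, 600 rpm; lowest concentration without visible growth, triplicate technical replicates.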

[3] = Hemolytic activity in sheep red blood cell assessed as hemolysis at 1 to 128 ug/ml incubated for 1 hrs relative to control; assay type: toxicity, cell-based, Ovis aries, Erythrocyte; details: sheep red blood cells (erythrocytes), at 1 to 128 µg/mL, dose 1-128 µg/ml, read-out: Activity
Outline: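 Defibrinated sheep erythrocytes washed five times in PBS with 0.002% Tween20 and normalized so the Triton control reads 2.5–3.0 at 415 nm. Mixed 1:1 with compound serial dilutions (128–1 μg/mL) and incubated 1 h at 37 °C, 500 rpm. Supernatant A415 is background-corrected with buffer and expressed as percent of 0.1% Triton X-100 (final). Run in triplicate.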

## CCC(C)CCC(=O)N[C@H](CC(N)=O)C(=O)N[C@H](Cc1ccc(O)cc1)C(=O)N[C@H](Cc1c[nH]c2ccccc12)C(=O)N[C@H](CCCN)C(=O)N[C@@H](CCCN)C(=O)NCC(=O)N[C@H](CCCN)C(=O)N[C@@H](C)C(=O)N[C@H](C(=O)N[C@H](C(=O)NCC(=O)N[C@@H](CO)C(N)=O)[C@@H](C)CC)[C@@H](C)O (stereo partly drawn) ({Hexanoyl(4ξ-Me)}-[dN][dY][dW][dOrn][Orn]G[dOrn]ATIGS-NH2)
Klebsiella pneumoniae
  MIC: > 32 µg/mL
Staphylococcus aureus
  MIC: > 32 µg/mL
Acinetobacter baumannii
  MIC: > 32 µg/mL
Pseudomonas aeruginosa
  MIC: 32 µg/mL (≈ 22.5 µM)
Escherichia coli [1]
  MIC: > 32 µg/mL
Escherichia coli [2]
  MIC: > 32 µg/mL

## CCC(C)CCC(=O)N[C@H](CC(N)=O)C(=O)N[C@H](Cc1ccc(O)cc1)C(=O)N[C@H](Cc1c[nH]c2ccccc12)C(=O)N[C@H](CCCN)C(=O)N[C@@H](CCCN)C(=O)NCC(=O)N[C@H](CCCN)C(=O)N[C@@H](Cc1c[nH]c2ccccc12)C(=O)N[C@@H](C)C(=O)N[C@H](C(=O)NCC(=O)N[C@@H](CO)C(N)=O)[C@@H](C)CC (stereo partly drawn) ({Hexanoyl(4ξ-Me)}-[dN][dY][dW][dOrn][Orn]G[dOrn]WAIGS-NH2)
Klebsiella pneumoniae
  MIC: 16 µg/mL (≈ 10.6 µM)
Staphylococcus aureus
  MIC: > 32 µg/mL
Acinetobacter baumannii
  MIC: 16 µg/mL (≈ 10.6 µM)
Pseudomonas aeruginosa
  MIC: 4 µg/mL (≈ 2.65 µM)
Escherichia coli [1]
  MIC: 8 µg/mL (≈ 5.31 µM)
Escherichia coli [2]
  MIC: 16 µg/mL (≈ 10.6 µM)

## CCC(C)CCC(=O)N[C@H](CC(N)=O)C(=O)N[C@H](Cc1ccc(O)cc1)C(=O)N[C@H](Cc1c[nH]c2ccccc12)C(=O)N[C@H](CCCN)C(=O)N[C@@H](CCCN)C(=O)NCC(=O)N[C@H](CCCN)C(=O)N[C@@H](Cc1c[nH]c2ccccc12)C(=O)N[C@@H](CO)C(=O)N[C@H](C(=O)NCC(N)=O)[C@@H](C)CC (stereo partly drawn) ({Hexanoyl(4ξ-Me)}-[dN][dY][dW][dOrn][Orn]G[dOrn]WSIG-NH2)
Klebsiella pneumoniae
  MIC: 4 µg/mL (≈ 2.79 µM)
Staphylococcus aureus
  MIC: > 32 µg/mL
Acinetobacter baumannii
  MIC: 8 µg/mL (≈ 5.57 µM)
Pseudomonas aeruginosa
  MIC: 2 µg/mL (≈ 1.39 µM)
Escherichia coli [1]
  MIC: 4 µg/mL (≈ 2.79 µM)
Escherichia coli [2]
  MIC: 8 µg/mL (≈ 5.57 µM)

## CCC(C)CCC(=O)N[C@H](CC(N)=O)C(=O)N[C@H](Cc1ccc(O)cc1)C(=O)N[C@H](Cc1c[nH]c2ccccc12)C(=O)N[C@H](CCCN)C(=O)N[C@@H](CCCN)C(=O)NCC(=O)N[C@H](CCCN)C(=O)N[C@@H](Cc1c[nH]c2ccccc12)C(=O)N[C@H](C(=O)N[C@@H](C)C(=O)NCC(=O)N[C@@H](CO)C(N)=O)[C@@H](C)O (stereo partly drawn) ({Hexanoyl(4ξ-Me)}-[dN][dY][dW][dOrn][Orn]G[dOrn]WTAGS-NH2)
Klebsiella pneumoniae
  MIC: > 32 µg/mL
Staphylococcus aureus
  MIC: > 32 µg/mL
Acinetobacter baumannii
  MIC: > 32 µg/mL
Pseudomonas aeruginosa
  MIC: 16 µg/mL (≈ 10.7 µM)
Escherichia coli [1]
  MIC: > 32 µg/mL
Escherichia coli [2]
  MIC: > 32 µg/mL

## CCC(C)CCC(=O)N[C@H](CC(N)=O)C(=O)N[C@H](Cc1ccc(O)cc1)C(=O)N[C@H](Cc1c[nH]c2ccccc12)C(=O)N[C@H](CCCN)C(=O)N[C@@H](CCCN)C(=O)NCC(=O)N[C@H](CCCN)C(=O)N[C@@H](Cc1c[nH]c2ccccc12)C(=O)N[C@H](C(=O)N[C@H](C(=O)N[C@@H](C)C(=O)N[C@@H](CO)C(N)=O)[C@@H](C)CC)[C@@H](C)O (stereo partly drawn) ({Hexanoyl(4ξ-Me)}-[dN][dY][dW][dOrn][Orn]G[dOrn]WTIAS-NH2)
Klebsiella pneumoniae
  MIC: > 32 µg/mL
Staphylococcus aureus
  MIC: > 32 µg/mL
Acinetobacter baumannii
  MIC: 32 µg/mL (≈ 20.6 µM)
Pseudomonas aeruginosa
  MIC: 16 µg/mL (≈ 10.3 µM)
Escherichia coli [1]
  MIC: 32 µg/mL (≈ 20.6 µM)
Escherichia coli [2]
  MIC: 32 µg/mL (≈ 20.6 µM)

## CCC(C)CCC(=O)N[C@H](CC(N)=O)C(=O)N[C@H](Cc1ccc(O)cc1)C(=O)N[C@H](Cc1c[nH]c2ccccc12)C(=O)N[C@H](CCCN)C(=O)N[C@@H](CCCN)C(=O)NCC(=O)N[C@H](CCCN)C(=O)N[C@@H](Cc1c[nH]c2ccccc12)C(=O)N[C@H](C(=O)N[C@H](C(=O)NCC(=O)N[C@@H](C)C(N)=O)[C@@H](C)CC)[C@@H](C)O (stereo partly drawn) ({Hexanoyl(4ξ-Me)}-[dN][dY][dW][dOrn][Orn]G[dOrn]WTIGA-NH2)
Klebsiella pneumoniae
  MIC: 8 µg/mL (≈ 5.26 µM)
Staphylococcus aureus
  MIC: > 32 µg/mL
Acinetobacter baumannii
  MIC: 4 µg/mL (≈ 2.63 µM)
Pseudomonas aeruginosa
  MIC: 8 µg/mL (≈ 5.26 µM)
Escherichia coli [1]
  MIC: 8 µg/mL (≈ 5.26 µM)
Escherichia coli [2]
  MIC: 8 µg/mL (≈ 5.26 µM)

## CC[C@H](C)[C@H](NC(=O)[C@@H](NC(=O)[C@H](Cc1c[nH]c2ccccc12)NC(=O)[C@@H](CCCN)NC(=O)CNC(=O)[C@H](CCCN)NC(=O)[C@@H](CCCN)NC(=O)[C@@H](Cc1c[nH]c2ccccc12)NC(=O)[C@@H](Cc1ccc(O)cc1)NC(=O)[C@@H](CO)NC(=O)CCCCCC(C)C)[C@@H](C)N=[N+]=[N-])C(=O)N[C@@H](CC(N)=O)C(=O)NCC(=O)NCC(N)=O ({Octanoyl(7-Me)}-[dS][dY][dW][dOrn][Orn]G[dOrn]W[X1]INGG-NH2)
Klebsiella pneumoniae
  MIC: 4 µg/mL (≈ 2.43 µM)
Staphylococcus aureus
  MIC: > 32 µg/mL
Acinetobacter baumannii
  MIC: 2 µg/mL (≈ 1.21 µM)
Pseudomonas aeruginosa
  MIC: 4 µg/mL (≈ 2.43 µM)
Escherichia coli [1]
  MIC: 4 µg/mL (≈ 2.43 µM)
Escherichia coli [2]
  MIC: 4 µg/mL (≈ 2.43 µM)
[3]
  hemolysis at 1 h: < 0.1%
